The text below walks through data of ChEMBL document CHEMBL1136965, “Inhibition of dynamin mediated endocytosis by the dynoles--synthesis and functional activity of a family of indoles” (J Med Chem, 2009).

Molecules are shown by their SMILES. Activity calls are given as the source filed them. The rule behind the calls is not given here.

The species entered for series [1] is Ovis aries. Kind of series: Inhibition of sheep brain dynamin 1 GTPase activity at 300 uM by malachite green GTPase assay.
The target of series [2] is T1, Dynamin-2 (Homo sapiens) (UniProt P50570).
T1 sequence (whole entry): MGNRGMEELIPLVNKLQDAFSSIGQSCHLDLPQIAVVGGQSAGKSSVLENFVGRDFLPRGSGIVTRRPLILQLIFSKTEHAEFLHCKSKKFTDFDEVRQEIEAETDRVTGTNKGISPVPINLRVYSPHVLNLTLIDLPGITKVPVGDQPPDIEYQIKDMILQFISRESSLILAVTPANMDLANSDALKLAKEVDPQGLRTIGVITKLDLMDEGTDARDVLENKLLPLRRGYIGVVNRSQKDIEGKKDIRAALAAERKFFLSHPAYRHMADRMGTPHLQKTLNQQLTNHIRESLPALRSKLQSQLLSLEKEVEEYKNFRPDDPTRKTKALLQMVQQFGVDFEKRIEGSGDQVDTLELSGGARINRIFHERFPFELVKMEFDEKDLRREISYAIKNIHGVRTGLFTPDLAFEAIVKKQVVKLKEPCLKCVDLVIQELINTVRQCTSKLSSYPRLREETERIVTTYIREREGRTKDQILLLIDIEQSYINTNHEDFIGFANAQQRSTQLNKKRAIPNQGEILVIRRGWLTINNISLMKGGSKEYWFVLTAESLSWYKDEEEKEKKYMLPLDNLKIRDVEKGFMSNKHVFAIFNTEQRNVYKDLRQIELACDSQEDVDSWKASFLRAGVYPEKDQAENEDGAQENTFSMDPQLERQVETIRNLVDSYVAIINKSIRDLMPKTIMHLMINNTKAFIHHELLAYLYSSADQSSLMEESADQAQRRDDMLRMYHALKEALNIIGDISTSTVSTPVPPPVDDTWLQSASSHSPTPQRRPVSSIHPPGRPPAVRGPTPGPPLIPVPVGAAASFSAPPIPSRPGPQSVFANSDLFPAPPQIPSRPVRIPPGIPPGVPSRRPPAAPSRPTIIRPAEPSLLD
The series is described as follows: Inhibition of dynamin 2-mediated endocytosis internalization of Texas red-transferrin in human U2OS cells at 100 uM pretreated for 30 mins. It counts as cell-based. The method in brief: (§1)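 U2OS cells in DMEM/10% FCS on fibronectin-coated wells, serum-starved overnight (16 h). Preincubated 30 min with drug or vehicle, then Tf-Texas Red 4 µg/mL for 8 min at 37 °C. Ice-cold acid wash (0.2 M acetic acid/0.5 M NaCl, pH 2.8) strips surface Tf. Cells fixed in 4% PFA and DAPI-stained, and internalized Tf-TxR imaged by fluorescence microscopy. Final DMSO at most 1%.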

Series [3] in a line: Inhibition of sheep brain dynamin 1 GTPase activity by malachite green GTPase assay. On the set-up: species or system Ovis aries. The method in brief: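 Buffer: 5 mM Tris pH 7.4, 10 mM NaCl, 2 mM Mg2+, 0.05% Tween 80, leupeptin, PMSF. GTP 0.3 mM, 30 min at 37 °C. Stopped with EDTA, malachite green added, A650 read against a phosphate standard. IC50 is the mean of at least three experiments in duplicate.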

Series [4] has as its system U2OS. Kind of series: Toxicity against human U2OS cells assessed as effect on cell morphology after 30 mins. To be noted: 0.5 h. It counts as cell-based.
Series [5] deals with T1, Dynamin-2 (Homo sapiens). Kind of series: Inhibition of dynamin 2-mediated endocytosis internalization of Texas red-transferrin in human U2OS cells at 30 uM pretreated for 30 mins. Type of series: cell-based. The method in brief:
as §1

Series [6] can be described thus: Toxicity against human fibroblasts assessed as cell viability at 10 uM by trypan blue exclusion method. Type of series: cell-based, Fibroblast. The conditions noted are these: read-out: Activity. The gist of the method: (§2)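 Cells seeded at 1 × 10⁵ per 10 cm dish. From 24 h after seeding, exposed continuously for 7 days to drug (10 µM) or 0.5% DMSO vehicle. Floating and adherent cells collected, and viability scored by Trypan Blue exclusion on an automated analyzer. Cell lines: hTert breast stromal fibroblasts, two primary skin fibroblast lines, a primary myoblast line, NIH3T3.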

The nature of series [7]: Toxicity against mouse NIH/3T3 cells assessed as cell viability at 10 uM by trypan blue exclusion method. It counts as cell-based, NIH3T3. The conditions noted are these: read-out: Activity. The gist of the method: as §2
The species named for series [8] is Ovis aries. The series is described as follows: Uncompetitive inhibition of sheep brain dynamin 1 GTPase activity using variable GTP level by kinetic assay. It counts as tissue-based. The method in brief:
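Malachite green Pi release assay with PS-stimulated sheep brain dynamin I (20 nM) at 37 °C for 30 min, with GTP substrate varied in the presence of inhibitor. Vmax and Km were obtained by nonlinear Michaelis–Menten fitting, then the data were replotted as Lineweaver–Burk to assign the inhibition mode.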

For `CCCCCCNC(=O)/C(C#N)=C/c1c(C)[nH]c2ccccc12`, in series [1], the inhibition result is “inactive”.
For `CCCCCCNC(=O)/C(C#N)=C/c1c(C)n(CCCN(C)C)c2ccccc12`, the outcome in series [2] was Active. Besides, 6.62 µM corresponded to half-maximal inhibition in series [3] (IC50). For the same compound, in series [4], the Activity entry is given as “Non-toxic”.
On to `CCCCCCCCCCCCNC(=O)/C(C#N)=C/c1c(C)n(CCN(C)C)c2ccccc12`, for which the IC50 in series [3] was found to be 32 µM.
Still for that read-out and setting: under `CCCCCCCCCCCCCCNC(=O)/C(C#N)=C/c1c(C)n(CCCN(C)C)c2ccccc12` stands 52 µM.
For `CCCNC(=O)/C(C#N)=C/c1c(C)[nH]c2ccccc12`, the inhibition result in series [1] was “inactive”.
`Cc1c(/C=C(\C#N)C(=O)NC2CCCCC2)c2ccccc2n1CCCN(C)C` returned a concentration for half-maximal inhibition (IC50) in series [3] of 300 µM.
Still for that read-out and setting: under `CN(C)CCCn1ccc2ccccc21` stands 300 µM; under `Cc1c(/C=C(\C#N)C(=O)NCc2ccccc2)c2ccccc2n1CCCN(C)C`, 201 µM.
In the case of `COc1ccc(CNC(=O)/C(C#N)=C/c2c(C)[nH]c3ccccc23)cc1`, the inhibition result in series [1] is “inactive”.
Take `CCCCCCCCCCNC(=O)/C(C#N)=C/c1c(C)n(CCN(C)C)c2ccccc12`: the outcome in series [2] was Active. Besides, the midpoint of inhibition in series [3], the IC50, lay at 10.1 µM. Moreover, the Activity entry in series [4] was “Non-toxic”.
On to `CCCCCCCCCCCCCCNC(=O)/C(C#N)=C/c1c(C)n(CCN(C)C)c2ccccc12`, for which the half-maximal inhibitory concentration (IC50) in series [3] came out at 38 µM.
With `CCCCCCCCCCCCCCNC(=O)/C(C#N)=C/c1c(C)[nH]c2ccccc12`, the inhibition result in series [1] is “inactive”.
Same read-out and setting: as for `Cc1c(C=O)c2ccccc2n1CCCN(C)C`, the entry is “inactive”.
Same read-out and setting: as for `Cc1[nH]c2ccccc2c1/C=C(\C#N)C(=O)NCc1ccccc1`, the entry is “inactive”.
In series [3], `Cc1cc2ccccc2n1CCN(C)C` yielded an IC50 of 300 µM.
As to `CCNC(=O)/C(C#N)=C/c1c(C)n(CCCN(C)C)c2ccccc12`, the inhibition result in series [1] was “inactive”.
In turn, `CN(C)CCCn1cc(C2=C(c3c[nH]c4ccccc34)C(=O)NC2=O)c2ccccc21` [GF-109203] showed an IC50 in series [3] of 100 µM.
Consider `CCCCCCCCCCCCNC(=O)/C(C#N)=C/c1c(C)[nH]c2ccccc12`, for which the inhibition entry in series [1] is “inactive”.
Same read-out and setting: as for `Cc1c(C=O)c2ccccc2n1CCN(C)C`, the entry is “inactive”; as for `CN(C)CCn1cc(CC(=O)O)c2ccccc21`, “inactive”.
`CN(C)CCCn1cc(CCC(=O)O)c2ccccc21` gave an IC50 in series [3] of 143 µM.
For `CCCCCCCCNC(=O)/C(C#N)=C/c1cn(CCCN(C)C)c2ccccc12`, the result in series [2] and in series [5] was Active. This compound showed an IC50 in series [3] of 1.3 µM. Also, the viability at 10 µM in series [6] and in series [7] was over 98% in each case. The Activity result in series [4] is listed as “Non-toxic”.
On to `CCCCCCCCNC(=O)/C(C#N)=C/c1c(C)n(CCN(C)C)c2ccccc12`, for which, in series [2], the outcome was Active. The half-inhibitory concentration (IC50) in series [3] stood at 9.05 µM. In series [4], the Activity entry is “Non-toxic”.
With `Cc1[nH]c2ccccc2c1/C=C(\C#N)C(=O)NC1CCCCC1`, the inhibition result in series [1] was “inactive”.
As to `CCCCNC(=O)/C(C#N)=C/c1c(C)n(CCN(C)C)c2ccccc12`, in series [3], the IC50 worked out at 300 µM.
Same read-out and setting: as for `CN1CCCC1CCn1cc(C2=C(c3c[nH]c4ccccc34)C(=O)NC2=O)c2ccccc21` (centres undefined), the figure is 100 µM.
With `CCCCCCCCCCNC(=O)/C(C#N)=C/c1c(C)[nH]c2ccccc12`, in series [1], the inhibition entry was “inactive”.
The same measure, in the same setting: under `CCNC(=O)/C(C#N)=C/c1c(C)[nH]c2ccccc12` stands “inactive”; under `CCNC(=O)/C(C#N)=C/c1c(C)n(CCN(C)C)c2ccccc12`, “inactive”.
In the case of `Cc1cc2ccccc2n1CCCN(C)C`, in series [3], it took 300 µM to reach half-maximal inhibition (IC50).
In series [3], `Cc1c(/C=C(\C#N)C(=O)NC2CCCCC2)c2ccccc2n1CCN(C)C` gave an IC50 of 300 µM.
Still for that read-out and setting: as for `CN(C)CCn1ccc2ccccc21`, the figure is 300 µM.
The same measure, in the same setting: under `COc1ccc(CNC(=O)/C(C#N)=C/c2c(C)n(CCCN(C)C)c3ccccc23)cc1` stands 222 µM.
Turning to `CN(C)CCCn1cc(CC(=O)O)c2ccccc21`, the inhibition result in series [1] was “inactive”.
Consider `CCCCCCCCNC(=O)/C(C#N)=C/c1c(C)n(CCCN(C)C)c2ccccc12`, for which the result in series [8], in series [2] and in series [5] was Active. In series [3], this compound registered a half-inhibitory concentration (IC50) of 3.33 µM. In addition, the Activity entry in series [4] is “Non-toxic”.
On to `Cc1c(/C=C(\C#N)C(=O)NCc2ccccc2)c2ccccc2n1CCN(C)C`, for which the concentration for half-maximal inhibition (IC50) in series [3] stood at 196 µM.
With `CCCCCCCCNC(=O)/C(C#N)=C/c1c(C)[nH]c2ccccc12`, the inhibition result in series [1] is “inactive”.
In series [3], `CN(C)CCn1cc(CCC(=O)O)c2ccccc21` gave an IC50 of 131 µM.
Consider `CCCNC(=O)/C(C#N)=C/c1c(C)n(CCN(C)C)c2ccccc12`, for which the inhibition entry in series [1] was “inactive”.
Same read-out and setting: under `CCCNC(=O)/C(C#N)=C/c1c(C)n(CCCN(C)C)c2ccccc12` stands “inactive”; under `CCCCNC(=O)/C(C#N)=C/c1c(C)[nH]c2ccccc12`, “inactive”.
As to `CCCCNC(=O)/C(C#N)=C/c1c(C)n(CCCN(C)C)c2ccccc12`, the inhibition entry in series [1] is “inactive”.
As to `COc1ccc(CNC(=O)/C(C#N)=C/c2c(C)n(CCN(C)C)c3ccccc23)cc1`, in series [3], it took 254 µM to reach half-maximal inhibition (IC50).
As to `CCCCCCNC(=O)/C(C#N)=C/c1c(C)n(CCN(C)C)c2ccccc12`, it took 7.69 µM to reach half-maximal inhibition in series [3] (IC50).

A word on the IC50: it is the concentration at which inhibition is half-maximal. A lower IC50 goes with higher potency.
